Data published in ChEMBL document CHEMBL4152188, “Design, synthesis and biological evaluation of C(4) substituted monobactams as antibacterial agents against multidrug-resistant Gram-negative bacteria” (Eur J Med Chem, 2018).

How the values were obtained:
Format in all cases: functional
[1] = test system: Klebsiella pneumoniae; assay: Antibacterial activity against KPC-2 producing Klebsiella pneumoniae isolate 209632 after 18 hrs by CLSI broth microdilution method; conditions: isolate 209632, 18 h
[2] = test system: Pseudomonas aeruginosa; assay: Selectivity index, ratio of MIC for against IMP-4 producing Pseudomonas aeruginosa isolate 207272 to MIC for against IMP-4 producing Pseudomonas aeruginosa isolate 207272 in presence of BPL
[3] = test system: Escherichia coli; assay: Antibacterial activity against extended-spectrum beta-lactamase producing Escherichia coli isolate 209285 after 18 hrs by CLSI broth microdilution method; conditions: isolate 209285, 18 h
[4] = test system: Escherichia coli; assay: Antibacterial activity against extended-spectrum beta-lactamase producing Escherichia coli isolate 106342 after 18 hrs by CLSI broth microdilution method; conditions: isolate 106342, 18 h
[5] = test system: Klebsiella pneumoniae; assay: Antibacterial activity against KPC-2 producing Klebsiella pneumoniae isolate 209735 after 18 hrs by CLSI broth microdilution method; conditions: isolate 209735, 18 h
[6] = test system: Klebsiella pneumoniae; assay: Selectivity index, ratio of MIC for against KPC-2 producing Klebsiella pneumoniae isolate 209632 to MIC for against KPC-2 producing Klebsiella pneumoniae isolate 209632 in presence of BPL
[7] = test system: Klebsiella pneumoniae; assay: Antibacterial activity against KPC-2 producing Klebsiella pneumoniae isolate 212423 after 18 hrs by CLSI broth microdilution method; conditions: isolate 212423, 18 h
[8] = test system: Pseudomonas aeruginosa; assay: Antibacterial activity against IMP-4 producing Pseudomonas aeruginosa isolate 209321 after 18 hrs in presence of BPL by CLSI broth microdilution method; conditions: isolate 209321, 18 h
Procedure, shortened: (§1)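 CLSI broth microdilution against clinical isolates (ESBL E. coli, KPC-2 MDR K. pneumoniae, IMP-4 MDR P. aeruginosa; five per species). Iron limitation: Mueller-Hinton broth supplemented with 16 mg/liter 2,2'-bipyridyl to complex iron and induce iron uptake systems. Read-out: MIC.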

[9] = test system: Escherichia coli; assay: Selectivity index, ratio of MIC for against extended-spectrum beta-lactamase producing Escherichia coli isolate 106342 to MIC for extended-spectrum beta-lactamase producing Escherichia coli isolate 106342 in presence of BPL
[10] = test system: Klebsiella pneumoniae; assay: Antibacterial activity against KPC-2 producing Klebsiella pneumoniae isolate 212229 after 18 hrs by CLSI broth microdilution method; conditions: isolate 212229, 18 h
[11] = test system: Klebsiella pneumoniae; assay: Antibacterial activity against KPC-2 producing Klebsiella pneumoniae isolate 212232 after 18 hrs by CLSI broth microdilution method; conditions: isolate 212232, 18 h
[12] = test system: Klebsiella pneumoniae; assay: Selectivity index, ratio of MIC for against KPC-2 producing Klebsiella pneumoniae isolate 212232 to MIC for against KPC-2 producing Klebsiella pneumoniae isolate 212232 in presence of BPL
[13] = test system: Pseudomonas aeruginosa; assay: Antibacterial activity against IMP-4 producing Pseudomonas aeruginosa isolate 209321 after 18 hrs by CLSI broth microdilution method; conditions: isolate 209321, 18 h
[14] = test system: Pseudomonas aeruginosa; assay: Antibacterial activity against IMP-4 producing Pseudomonas aeruginosa isolate 212886 after 18 hrs in presence of BPL by CLSI broth microdilution method; conditions: isolate 212886, 18 h; procedure, shortened: as §1
[15] = test system: Escherichia coli; assay: Antibacterial activity against extended-spectrum beta-lactamase producing Escherichia coli isolate 209285 after 18 hrs in presence of BPL by CLSI broth microdilution method; conditions: isolate 209285, 18 h; procedure, shortened: as §1
[16] = test system: Escherichia coli; assay: Selectivity index, ratio of MIC for against extended-spectrum beta-lactamase producing Escherichia coli isolate 212648 to MIC for extended-spectrum beta-lactamase producing Escherichia coli isolate 212648 in presence of BPL
[17] = test system: Escherichia coli; assay: Antibacterial activity against extended-spectrum beta-lactamase producing Escherichia coli isolate 208687 after 18 hrs in presence of BPL by CLSI broth microdilution method; conditions: isolate 208687, 18 h; procedure, shortened: as §1
[18] = test system: Escherichia coli; assay: Selectivity index, ratio of MIC for against Escherichia coli isolate 210737 to MIC for Escherichia coli isolate 210737 in presence of BPL
[19] = test system: Escherichia coli; assay: Antibacterial activity against extended-spectrum beta-lactamase producing Escherichia coli isolate 212648 after 18 hrs by CLSI broth microdilution method; conditions: isolate 212648, 18 h
[20] = test system: Klebsiella pneumoniae; assay: Antibacterial activity against KPC-2 producing Klebsiella pneumoniae isolate 212229 after 18 hrs in presence of BPL by CLSI broth microdilution method; conditions: isolate 212229, 18 h; procedure, shortened: as §1
[21] = test system: Pseudomonas aeruginosa; assay: Antibacterial activity against IMP-4 producing Pseudomonas aeruginosa isolate 207272 after 18 hrs in presence of BPL by CLSI broth microdilution method; conditions: isolate 207272, 18 h; procedure, shortened: as §1
[22] = test system: Escherichia coli; assay: Selectivity index, ratio of MIC for against extended-spectrum beta-lactamase producing Escherichia coli isolate 208687 to MIC for extended-spectrum beta-lactamase producing Escherichia coli isolate 208687 in presence of BPL
[23] = test system: Pseudomonas aeruginosa; assay: Antibacterial activity against IMP-4 producing Pseudomonas aeruginosa isolate 209471 after 18 hrs in presence of BPL by CLSI broth microdilution method; conditions: isolate 209471, 18 h; procedure, shortened: as §1
[24] = test system: Klebsiella pneumoniae; assay: Selectivity index, ratio of MIC for against KPC-2 producing Klebsiella pneumoniae isolate 212423 to MIC for against KPC-2 producing Klebsiella pneumoniae isolate 212423 in presence of BPL
[25] = test system: Pseudomonas aeruginosa; assay: Selectivity index, ratio of MIC for against IMP-4 producing Pseudomonas aeruginosa isolate 212886 to MIC for against IMP-4 producing Pseudomonas aeruginosa isolate 212886 in presence of BPL
[26] = test system: Pseudomonas aeruginosa; assay: Antibacterial activity against IMP-4 producing Pseudomonas aeruginosa isolate 208247 after 18 hrs in presence of BPL by CLSI broth microdilution method; conditions: isolate 208247, 18 h; procedure, shortened: as §1
[27] = test system: Escherichia coli; assay: Antibacterial activity against extended-spectrum beta-lactamase producing Escherichia coli isolate 106342 after 18 hrs in presence of BPL by CLSI broth microdilution method; conditions: isolate 106342, 18 h; procedure, shortened: as §1
[28] = test system: Pseudomonas aeruginosa; assay: Antibacterial activity against IMP-4 producing Pseudomonas aeruginosa isolate 208247 after 18 hrs by CLSI broth microdilution method; conditions: isolate 208247, 18 h
[29] = test system: Klebsiella pneumoniae; assay: Antibacterial activity against KPC-2 producing Klebsiella pneumoniae isolate 209735 after 18 hrs in presence of BPL by CLSI broth microdilution method; conditions: isolate 209735, 18 h; procedure, shortened: as §1
[30] = test system: Klebsiella pneumoniae; assay: Selectivity index, ratio of MIC for against KPC-2 producing Klebsiella pneumoniae isolate 212229 to MIC for against KPC-2 producing Klebsiella pneumoniae isolate 212229 in presence of BPL
[31] = test system: Pseudomonas aeruginosa; assay: Antibacterial activity against IMP-4 producing Pseudomonas aeruginosa isolate 212886 after 18 hrs by CLSI broth microdilution method; conditions: isolate 212886, 18 h
[32] = test system: Escherichia coli; assay: Selectivity index, ratio of MIC for against extended-spectrum beta-lactamase producing Escherichia coli isolate 209285 to MIC for extended-spectrum beta-lactamase producing Escherichia coli isolate 209285 in presence of BPL
[33] = test system: Escherichia coli; assay: Antibacterial activity against Escherichia coli isolate 210737 after 18 hrs by CLSI broth microdilution method; conditions: isolate 210737, 18 h
[34] = test system: Escherichia coli; assay: Antibacterial activity against Escherichia coli isolate 210737 after 18 hrs in presence of BPL by CLSI broth microdilution method; conditions: isolate 210737, 18 h; procedure, shortened: as §1
[35] = test system: Klebsiella pneumoniae; assay: Selectivity index, ratio of MIC for against KPC-2 producing Klebsiella pneumoniae isolate 209735 to MIC for against KPC-2 producing Klebsiella pneumoniae isolate 209735 in presence of BPL
[36] = test system: Pseudomonas aeruginosa; assay: Antibacterial activity against IMP-4 producing Pseudomonas aeruginosa isolate 207272 after 18 hrs by CLSI broth microdilution method; conditions: isolate 207272, 18 h
[37] = test system: Klebsiella pneumoniae; assay: Antibacterial activity against KPC-2 producing Klebsiella pneumoniae isolate 209632 after 18 hrs in presence of BPL by CLSI broth microdilution method; conditions: isolate 209632, 18 h; procedure, shortened: as §1
[38] = test system: Pseudomonas aeruginosa; assay: Selectivity index, ratio of MIC for against IMP-4 producing Pseudomonas aeruginosa isolate 208247 to MIC for against IMP-4 producing Pseudomonas aeruginosa isolate 208247 in presence of BPL
[39] = test system: Pseudomonas aeruginosa; assay: Selectivity index, ratio of MIC for against IMP-4 producing Pseudomonas aeruginosa isolate 209471 to MIC for against IMP-4 producing Pseudomonas aeruginosa isolate 209471 in presence of BPL
[40] = test system: Escherichia coli; assay: Antibacterial activity against extended-spectrum beta-lactamase producing Escherichia coli isolate 208687 after 18 hrs by CLSI broth microdilution method; conditions: isolate 208687, 18 h
[41] = test system: Escherichia coli; assay: Antibacterial activity against extended-spectrum beta-lactamase producing Escherichia coli isolate 212648 after 18 hrs in presence of BPL by CLSI broth microdilution method; conditions: isolate 212648, 18 h; procedure, shortened: as §1
[42] = test system: Klebsiella pneumoniae; assay: Antibacterial activity against KPC-2 producing Klebsiella pneumoniae isolate 212423 after 18 hrs in presence of BPL by CLSI broth microdilution method; conditions: isolate 212423, 18 h; procedure, shortened: as §1
[43] = test system: Klebsiella pneumoniae; assay: Antibacterial activity against KPC-2 producing Klebsiella pneumoniae isolate 212232 after 18 hrs in presence of BPL by CLSI broth microdilution method; conditions: isolate 212232, 18 h; procedure, shortened: as §1
[44] = test system: Pseudomonas aeruginosa; assay: Antibacterial activity against IMP-4 producing Pseudomonas aeruginosa isolate 209471 after 18 hrs by CLSI broth microdilution method; conditions: isolate 209471, 18 h

CC(C)C(O/N=C(\C(=O)N[C@@H]1C(=O)N(S(=O)(=O)O)[C@@H]1CSc1nc(=O)c(O)nn1C)c1csc(N)n1)c1cc(=O)c(O)cn1O (some centres undefined)
8: Selectivity Index [12]
>2: Selectivity Index [25]
2 µg/mL: MIC [1] | MIC [11] | MIC [27] | MIC [29] | MIC [33] | MIC [42]
2: Selectivity Index [6] | Selectivity Index [9] | Selectivity Index [18] | Selectivity Index [24] | Selectivity Index [35]
32 µg/mL: MIC [14]
1 µg/mL: MIC [17] | MIC [20] | MIC [34] | MIC [37] | MIC [41]
4 µg/mL: MIC [3] | MIC [4] | MIC [5] | MIC [7] | MIC [10] | MIC [15] | MIC [19] | MIC [40]
1: Selectivity Index [2] | Selectivity Index [32] | Selectivity Index [38] | Selectivity Index [39]
64 µg/mL: MIC [21] | MIC [23] | MIC [26] | MIC [28] | MIC [36] | MIC [44]
4: Selectivity Index [16] | Selectivity Index [22] | Selectivity Index [30]
> 64 µg/mL: MIC [8] | MIC [13] | MIC [31]
0.25 µg/mL: MIC [43]
